Sampled rows, rich in hits. Any-hit rate of the full collection: about 4.6%.
OX1R antag-1: antagonists of human orexin 1 receptor (OX1R); 1.8% of 330,000 active; Orexin/Hypocretin receptor type 1 (Homo sapiens), O43613; inhibition, % at 6.6 µM; OX1R-expressing cells, FRET antagonist read-out; in the data active = inhibition mostly above about 38%, no sharp cut-off; inactive = mostly below about 40%;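 note: 0% = agonist challenge alone and 100% = reference antagonist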
TAAR1 antagonist: human TAAR1 antagonists, primary screen, Fluo-8 calcium fluorescence, CHO RD-HGA16 cells | Trace amine-associated receptor 1 (Homo sapiens), Q96RJ0 | antagonist | inhibition, % at 3 µM | 1.5% of 360,000 active;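 active = inhibition above a per-plate cutoff, the mean inhibition of test compounds on that plate plus 3 SD, cut at about 49% in these data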;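 note: 0% = DMSO plus EC80 beta-PEA response and 100% = DMSO alone without agonist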
Target sequence (Q96RJ0 whole entry, looked up): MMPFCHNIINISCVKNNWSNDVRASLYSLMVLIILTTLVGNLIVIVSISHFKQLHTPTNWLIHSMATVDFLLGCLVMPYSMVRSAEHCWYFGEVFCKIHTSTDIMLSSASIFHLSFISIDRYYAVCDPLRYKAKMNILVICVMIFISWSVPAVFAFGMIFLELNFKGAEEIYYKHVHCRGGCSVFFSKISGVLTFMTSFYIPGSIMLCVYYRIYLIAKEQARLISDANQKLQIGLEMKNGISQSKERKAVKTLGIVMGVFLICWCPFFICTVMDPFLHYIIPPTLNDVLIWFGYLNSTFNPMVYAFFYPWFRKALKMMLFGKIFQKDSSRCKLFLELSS
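Test system – hTAAR1-expressing CHO RD-HGA16 cells, Gα16-coupled · Reagent – β-PEA at EC80 concentration, post-compound challenge · Compound dosing – 3 µM, single point · Timing – 140 s kinetic read after compound, 140 s after agonist · Detection – Fluo-8 intracellular calcium dye fluorescence, real-time kinetic reads · Control set – DMSO and EC80 PEA controls · Repeats – n of 1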
OX1R antag-2: OX1R (HCRTR1) antagonists, primary screen, fluorescence, CHO/OX1R cells, Fluo-8 calcium, orexin A. Fluo-8 calcium fluorescence. inhibition, % at 5 µM. 0.43% of 330,000 active;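 active = inhibition above its plate's threshold, mean inhibition of all tested compounds on the plate plus 3 SD, cut at about 37% in these data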;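 note: 0% = orexin A challenge wells and 100% = SB-334867-A antagonist wells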
CHO parental Ca: ATP-evoked calcium signal inhibitors, parental CHO, primary screen, counter-screen for OX1R antagonist project, cell-based, fluorescence, Fluo-8 calcium dye; inhibition, % at 5.6 µM; AID 463079, 2010; parental CHO-K1, ATP-induced calcium, Fluo-8 fluorescence; 0.63% of 330,000 active;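 active = inhibition above that plate's mean sample inhibition plus 3 SD, cut at about 26% in these data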;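 note: 0% = ATP-challenged DMSO wells and 100% = DMSO wells without ATP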
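Material: Parental CHO cells | Reagent: ATP | Compound dosing: Single nominal dose of 5.6 µM per compound | Detection: Intracellular calcium via Fluo-8 no-wash fluorescent dye | Read-out: % inhibition of ATP-induced calcium mobilization | Benchmarks: Low control ATP plus DMSO, high control DMSO only | Replicates: Singlicate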
TAAR1 ag: human TAAR1 agonists, primary screen, Fluo-8 calcium fluorescence, CHO RD-HGA16 cells. Trace amine-associated receptor 1 (Homo sapiens), Q96RJ0. vehicle wells 0%, saturating PEA agonist 100%. activation, % at 3 µM. 0.99% of 360,000 active. AID 624467, 2012;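 active = activation above the mean activation of all test compounds in the run plus 3 SD, cut at about 38% in these data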
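Test system: RD-HGA16 (CHO) cells co-expressing Gα16 and hTAAR1; dosing: one-point dosing at 3 µM (nominal); timing: 17-24 h seeding, 75 min 37 °C dye, 30 min RT; signal: kinetic Fluo-8 calcium fluorescence; read-out basis: % activation relative to PEA EC100 response; controls: DMSO and PEA EC100; replicates: n 1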
GPR7 antag: GPR7 receptor antagonists, primary screen, cell-based, fluorescence, single concentration | Neuropeptides B/W receptor type 1 (Homo sapiens), P48145 | GPR7-expressing cells, fluorescence antagonist assay | inhibition, % at 4.4 µM | 1.1% of 290,000 active | AID 1861, 2009; in the data active = inhibition above about 16%, passing the limit was not always enough;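 note: cells stimulated with the agonist NPW; 0% = agonist with vehicle and 100% = vehicle without agonist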
Target sequence (P48145 whole entry, looked up): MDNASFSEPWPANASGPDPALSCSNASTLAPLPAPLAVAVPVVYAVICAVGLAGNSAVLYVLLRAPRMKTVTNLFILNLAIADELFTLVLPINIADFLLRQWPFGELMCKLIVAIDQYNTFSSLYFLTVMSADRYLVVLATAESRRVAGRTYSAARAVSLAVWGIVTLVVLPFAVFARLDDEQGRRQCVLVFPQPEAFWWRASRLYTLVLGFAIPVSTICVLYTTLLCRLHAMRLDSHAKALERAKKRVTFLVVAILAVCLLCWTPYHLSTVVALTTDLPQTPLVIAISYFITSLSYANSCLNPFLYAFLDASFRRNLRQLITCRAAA
GPR7 antag cf: GPR7 receptor antagonists, confirmation, cell-based, fluorescence, single concentration | shares compounds with GPR7 antag | GPR7-expressing cells, calcium fluorescence antagonist mode | inhibition, % at 4.4 µM | 52% of 2,400 active | AID 1952, 2009; in the data active = inhibition above about 24%;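 note: stimulated with the GPR7 agonist NPW; 0% = agonist plus vehicle and 100% = vehicle alone without agonist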
MCHR1 antag: MCHR1 antagonists in cells, counter-screen for GPR7 antagonist project, cell-based, fluorescence, human | shares compounds with GPR7 antag | MCHR1-expressing cells, fluorescence antagonist assay | inhibition, % at 4.4 µM | 62% of 2,400 active | AID 2148, 2009; in the data active = inhibition above about 22%;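 note: 0% = vehicle with agonist and 100% = vehicle without agonist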
TAAR1 ag confirm: human TAAR1 agonists, retest of hits, confirmation, Fluo-8 calcium fluorescence, CHO RD-HGA16 cells; shares compounds with TAAR1 ag; scaled: DMSO 0%, maximal phenethylamine 100%; activation, % at 3 µM; 82% of 2,400 active;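 active = activation above a cutoff set at the run's mean compound activation plus 3 SD, cut at about 39% in these data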
Ga16 ag counter: nonselective calcium mobilization agonists, CHO-Ga16 cells, counter-screen for hTAAR1 agonist project, cell-based, fluorescence, CHO-Ga16 parental line. Fluo-8 calcium fluorescence; normalized to maximal ATP response, DMSO zero. activation, % at 3 µM. shares compounds with TAAR1 ag. 50% of 2,400 active;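 active = activation above the run cutoff, the mean activation over all tested wells plus 3 SD, cut at about 12% in these data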;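 note: 0% = DMSO wells and 100% = maximal ATP response on the peak over basal ratio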
TAAR1 desens: TAAR1 desensitization by agonist hits, confirmation, counter-screen for TAAR1 agonist project, cell-based, fluorescence, tachyphylaxis; shares compounds with TAAR1 ag; CHO RD-HGA16 hTAAR1, Fluo-8 calcium, beta-PEA response inhibition; inhibition, % at 3 µM; 46% of 2,400 active; AID 651951, 2012;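 active = inhibition above the run cutoff, the mean inhibition of all test compounds plus 3 SD, cut at about 49% in these data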;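 note: beta-PEA stimulus applied at its EC80; loss of beta-PEA calcium signal after compound pretreatment read as receptor desensitization; 0% = DMSO with beta-PEA at EC80 and 100% = DMSO alone without agonist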
Ga16 nonsel ant: inhibition of ATP-evoked calcium response in CHO-Ga16 cells, counter-screen for TAAR1 agonist project, cell-based, fluorescence; shares compounds with TAAR1 ag; CHO-Ga16 ATP-induced calcium, Fluo-8 fluorescence; inhibition, % at 3 µM; 39% of 2,400 active; AID 651952, 2012;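 active = inhibition above the plate's mean compound inhibition plus 3 SD, computed per plate, cut at about 22% in these data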;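 note: 0% = EC80 ATP with DMSO and 100% = DMSO wells without ATP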
Starred values were filed as active, the others as inactive; · = not tested or not shown.

SMILES	OX1R antag-1	TAAR1 antagonist	OX1R antag-2	CHO parental Ca	TAAR1 ag	GPR7 antag	GPR7 antag cf	MCHR1 antag	TAAR1 ag confirm	Ga16 ag counter	TAAR1 desens	Ga16 nonsel ant
Cc1ccc(-n2c(SCC(N)=O)nnc2-c2ccc(S(=O)(=O)N3CCCCC3)cc2)c(C)c1	10	13	-15	-2	38*	35*	45*	18	29	16*	32	34*
COc1cc(-c2noc(C)c2-c2ccc(N(C)C)nc2)cc(OC)c1OC	75*	54*	-2	-6	96*	60*	69*	67*	84*	48*	54*	31*
Cc1ccc(-c2csc(NC(=O)/C=C/c3ccco3)c2C(=O)O)cc1	27	-5	-2	-1	-2	6	·	·	·	·	·	·
C[C@@H]1CCCCO[C@H](CN(C)C(=O)CCC(F)(F)F)[C@H](C)CN([C@@H](C)CO)C(=O)c2cc(NS(=O)(=O)c3ccc(Cl)cc3)ccc2O1	·	-8	·	·	1	·	·	·	·	·	·	·
CCOC(=O)c1ccc(NC(=O)COc2ccccc2CNCCc2ccccc2)cc1	7	36	-4	-2	81*	31*	47*	73*	111*	23*	85*	27*
COCc1nc2ccccc2n1CCOc1ccccc1OC	9	12	-20	-11	6	-9	·	·	·	·	·	·
N=c1c2c(-c3ccccc3)c(-c3ccccc3)n(Cc3ccco3)c2ncn1Cc1ccco1	20	46	37	31	86*	37*	79*	100*	91*	54*	75*	37*
C=CCn1c(O)c(C2=c3ccccc3=NC2=O)c2ccccc21	28	27	16	10	64*	38*	46*	86*	63*	38*	68*	52*
CCn1c(SCC(=O)Nc2cccc(OC)c2)nc2ccccc2c1=O	·	5	·	·	10	-5	·	·	·	·	·	·
CCOc1ccccc1-c1cncc(NC)n1	·	-34	·	·	0	·	·	·	·	·	·	·
CC(C)(C)S(=O)(=O)N1Cc2cc(CO)ccc2[C@H]1CCO	·	-12	·	·	3	·	·	·	·	·	·	·
CC(=O)Nc1ccc(Sc2ncccc2C(=O)Nc2ccc(F)cc2)cn1	-1	104*	101*	72*	174*	62*	98*	98*	150*	113*	106*	89*
CC(C)Cc1ccc(C(C)C(=O)Nc2nccs2)cc1 (centres undefined)	22	74*	49*	43*	105*	63*	78*	78*	103*	50*	81*	50*
Cc1nn(-c2ccc(Cl)cc2)c(=O)c2ccccc12	3	2	-17	-1	2	1	·	·	·	·	·	·
COc1cc(OC)c(NC(=O)c2csc(C)c2)cc1Cl	1	-15	-1	-7	-2	-7	·	·	·	·	·	·
COC(=O)C(/C=N/OCc1ccc([N+](=O)[O-])cc1)NC(=O)c1cccc(Cl)c1 (centres undefined)	17	88*	18	11	95*	38*	65*	50*	94*	51*	78*	41*
O=C1/C(=C\c2cc(Cl)c(O)c(Cl)c2)SC(=S)N1Cc1ccccc1	·	97*	·	·	111*	60*	100*	111*	188*	258*	107*	106*
CCc1ccc(NC(=O)C(CC)c2ccccc2)cc1 (centres undefined)	14	37	24	39*	71*	31*	58*	60*	67*	38*	65*	39*
COC(=O)[C@]12C[C@H](CC(=O)N3CCCCC3)C(=O)N(Cc3ccccc3)C1=C[C@H](C1CCCC1)O[C@@H]2C	·	-4	·	·	2	·	·	·	·	·	·	·
O=C(NC1CCCCC1)OC[C@@H]1CSCCS(=O)(=O)N1	·	4	·	·	3	·	·	·	·	·	·	·
Cc1cc(C)nc(/N=C(\N)Nc2ccc(CC(=O)OC(C)C)cc2)n1	17	101*	67*	41*	109*	97*	95*	97*	120*	85*	106*	97*
CN1CCN(c2ccc(S(=O)(=O)N3CCCCC3)cc2NC(=O)Cc2ccc(Cl)cc2)CC1	8	24	-5	5	57*	25*	50*	54*	36	28*	23	22*
Cc1cc(C)nc(/N=C(\N)Nc2ccc(OCCC(C)C)cc2)n1	5	103*	94*	68*	145*	100*	97*	106*	127*	103*	105*	93*
Fc1ccc(N/N=C/c2ccncc2)c(F)c1	7	-14	-9	0	10	-3	·	·	·	·	·	·
COc1ccc(Nc2ncc(C(=O)N3CCC(C(N)=O)CC3)c3ccccc23)cc1	12	-4	-2	-8	2	-2	·	·	·	·	·	·

Bioassay records (PubChem)
